According to ChEMBL document CHEMBL4610058, “Mariannamides A and B, new cyclic octapeptides isolated from Mariannaea elegans NBRC102301” (2020):
Calls of active or inactive are those of the source. The calls are words filed in the database; no cut-off is given here. Where a SMILES comes first, the peptide text is derived from it.

How the values were obtained:
C2C12 [1] = experiment: Upregulation of SIRT1 mRNA expression in mouse C2C12 cells at 50 uM measured after 24 hrs by qRT-PCR analysis; assay type: functional, cell-based
Summary of the method: (§1)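 C2C12 seeded at 2×10^5 cells/well, grown to 90% confluence, then differentiated 2 days in DMEM with 2% horse serum. Treated 24 h with compound (10–50 µM), DMSO, or resveratrol 50 µM (positive control). SIRT1 mRNA measured by qRT-PCR (40 cycles, 95/60 °C), GAPDH reference, ΔΔCt vs DMSO. Triplicate; mean ± S.E.M.; one-way ANOVA with Tukey.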

Escherichia coli = experiment: Antimicrobial activity against Escherichia coli U541 assessed as diameter of inhibition zone measured after 24 hrs by disc diffusion assay; assay type: functional
Summary of the method: (§2)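 Bacteria grown in Mueller Hinton broth at 37 °C for 24 h and adjusted to 0.5 McFarland. 6 mm paper discs loaded with 2 µg compound (20 µL) placed on Mueller Hinton agar spread with the suspension, then incubated 37 °C for 24 h. Inhibition-zone diameter measured including the disc. Blank 5% DMSO discs as negative control. Triplicate.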

Cryptococcus neoformans = experiment: Antimicrobial activity against Cryptococcus neoformans IFM 40215 assessed as diameter of inhibition zone measured after 24 hrs by disc diffusion assay; assay type: functional
Summary of the method: (§3)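 Yeasts pre-cultured on YPD agar at 37 °C for 24 h, suspended in Mueller Hinton broth and adjusted to 0.5 McFarland. 6 mm discs carrying 2 µg compound (20 µL) laid on Mueller Hinton agar spread with the fungal suspension, then incubated 37 °C for 24 h. Zone diameter read including the disc. 5% DMSO discs as negative control. Triplicate.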

C2C12 [2] = experiment: Upregulation of SIRT1 mRNA expression in mouse C2C12 cells at 50 uM measured after 24 hrs by qRT-PCR analysis relative to control; assay type: functional; summary of the method: as §1
Staphylococcus aureus = experiment: Antimicrobial activity against methicillin-resistant Staphylococcus aureus N315 measured after 24 hrs by disc diffusion method; assay type: functional, organism-based
Summary of the method: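 Disc diffusion on Müller Hinton agar. MRSA N315 grown in Müller Hinton broth at 37 °C for 24 h, then adjusted to McFarland 0.5. Sterile 6 mm paper discs loaded with 20 µL (2 µg) of compound. Incubation at 37 °C for 24 h. Read-out is inhibition zone diameter including the disc. Negative control was discs with 5% DMSO. Triplicate; mean ± S.E.M.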

Enterococcus faecalis = experiment: Antimicrobial activity against Enterococcus faecalis JCM7783 measured after 24 hrs by disc diffusion method; assay type: functional, organism-based; summary of the method: as §2
[Candida] auris = Antimicrobial activity against Candida auris JCM 15448 measured after 24 hrs by disc diffusion method; assay type: functional, organism-based; conditions: Candidozyma auris; summary of the method: as §3
Candida albicans = experiment: Antimicrobial activity against Candida albicans IFM 40213 measured after 24 hrs by disc diffusion method; assay type: functional, organism-based; summary of the method: as §3
Nakaseomyces glabratus = experiment: Antimicrobial activity against Candida glabrata IFM 40217 measured after 24 hrs by disc diffusion method; assay type: functional, organism-based; summary of the method: as §3
[3] = system: Meyerozyma guilliermondii; experiment: Antimicrobial activity against Candida guilliermondii TIMM 0260 measured after 24 hrs by disc diffusion method; assay type: functional, organism-based; summary of the method: as §3
Candida parapsilosis = experiment: Antimicrobial activity against Candida parapsilosis IFM 40218 measured after 24 hrs by disc diffusion method; assay type: functional, organism-based; summary of the method: as §3
Bacillus subtilis = experiment: Antimicrobial activity against Bacillus subtilis HA101 measured after 24 hrs by disc diffusion method; assay type: functional, organism-based; summary of the method: as §2

`Oc1ccc(/C=C/c2cc(O)cc(O)c2)cc1` was tested, and the Activity (C2C12 [1]) was “Active”.
For `CC[C@H](C)[C@@H]1NC(=O)[C@H](C(C)C)NC(=O)[C@@H]2CCCN2C(=O)[C@H]([C@@H](C)CC)NC(=O)[C@H](CC(C)C)NC(=O)[C@@H]2CCCN2C(=O)[C@@H]2CCCN2C(=O)[C@H](CC(C)C)NC1=O` (cyclo(ILPPLIPV)), the “diameter of the inhibition zone (DIZ)” value (Escherichia coli) was 9.4 mm, the “diameter of the inhibition zone (DIZ)” value (Cryptococcus neoformans) was 7.7 mm and the “fold change (FC)” value (C2C12 [2]) was 1.5.
For `CC[C@H](C)[C@@H]1NC(=O)[C@H](CC(C)C)NC(=O)[C@@H]2CCCN2C(=O)[C@@H]2CCCN2C(=O)[C@H](CC(C)C)NC(=O)[C@H](C(C)C)NC(=O)[C@H](C(C)C)NC(=O)[C@@H]2CCCN2C1=O` (cyclo(IPVVLPPL)), the Activity (Escherichia coli) was “inactive”, the Activity (Staphylococcus aureus) was “inactive” and the Activity (Enterococcus faecalis) was “inactive”. For the same molecule, the Activity ([Candida] auris) was “inactive”, the Activity (Candida albicans) was “inactive” and the Activity (Nakaseomyces glabratus) was “inactive”. The Activity [3] was “inactive”, the Activity (Candida parapsilosis) was “inactive” and the Activity (Bacillus subtilis) was “inactive”. For the same molecule, the Activity (Cryptococcus neoformans) was “inactive”.
